Test results taken from article PMC6931074 (Journal of Pharmaceutical Analysis, 2018).
Like-named read-outs stand apart in the source and are kept apart here.

Assays:
[1] = type: physicochemical
Procedure, shortened: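 Test compound stock (0.75 mg/mL in N,N-dimethylformamide) was diluted to 150 μg/mL in phosphate buffers (pH 1.85–10.97, set at 25 °C). Solutions in glass tubes were held in a thermostat bath at 25, 37, 60, 80 or 100 °C. Aliquots were taken at 0–24 h, ice-quenched, diluted tenfold in methanol, filtered (0.22 µm) and run by C18 RP-HPLC (UV 396 nm). Half-life = ln2/k; activation parameters came from Arrhenius relationship.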

Influence of irradiation = type: physicochemical; settings: solution under indirect daylight at room temperature, after 15 min
Procedure, shortened: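 A 150 μg/mL test compound solution was exposed to daylight at 25 °C, alongside a light-shielded control. Content was measured by C18 RP-HPLC using acetonitrile–phosphate buffer (35:65, pH 6.5) at 1 mL/min, 30 °C, with UV detection at 396 nm.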

Influence of oxidation = type: physicochemical; settings: H2O2 3%, 10% and 30%
Procedure, shortened: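 Test compound solutions (150 μg/mL) containing 3%, 10% or 30% H₂O₂ were incubated at 25 °C. Samples taken at 0, 2, 5, 10, 20 and 30 min were ice-quenched, diluted tenfold with methanol, filtered (0.22 µm) and quantified by isocratic C18 RP-HPLC (UV 396 nm). Rate constants were derived from plots of ln(Ct/C0) against time.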

[2] = cited from earlier work

Question: What does the source list for CC(/C=C1\SC(=S)N(CC(=O)O)C1=O)=C\c1ccccc1 [epalrestat, 5-[(1Z,2E)− 2-methyl-3-phenylpropenylidene]-4-oxo-2-thioxo-3-thiazolidie acetic acid]?
Answer: pH of maximum stability ([1]; 25 °C, pH 1.85 to 10.97): ~10.97; half-life at 150 μg/mL ([1]; aqueous phosphate buffer, pH 1.85, half-time (t1/2), pH 1.85, 25 °C): 43.3 h; half-life at 150 μg/mL ([1]; aqueous phosphate buffer, pH 1.85, half-time (t1/2), pH 1.85, 37 °C): 33.6 h; half-life at 150 μg/mL ([1]; aqueous phosphate buffer, pH 1.85, half-time (t1/2), pH 1.85, 60 °C): 29.6 h; half-life at 150 μg/mL ([1]; aqueous phosphate buffer, pH 1.85, half-time (t1/2), pH 1.85, 80 °C): 24.6 h; half-life at 150 μg/mL ([1]; aqueous phosphate buffer, pH 1.85, half-time (t1/2), pH 1.85, 100 °C): 10.6 h; half-life at 150 μg/mL ([1]; aqueous phosphate buffer, pH 3.13, half-time (t1/2), pH 3.13, 25 °C): 43.6 h; half-life at 150 μg/mL ([1]; aqueous phosphate buffer, pH 3.13, half-time (t1/2), pH 3.13, 37 °C): 35.7 h; half-life at 150 μg/mL ([1]; aqueous phosphate buffer, pH 3.13, half-time (t1/2), pH 3.13, 60 °C): 33.6 h; half-life at 150 μg/mL ([1]; aqueous phosphate buffer, pH 3.13, half-time (t1/2), pH 3.13, 80 °C): 23.3 h; half-life at 150 μg/mL ([1]; aqueous phosphate buffer, pH 3.13, half-time (t1/2), pH 3.13, 100 °C): 11.1 h; half-life at 150 μg/mL ([1]; aqueous phosphate buffer, pH 5, half-time (t1/2), pH 5.00, 25 °C): 116 h; half-life at 150 μg/mL ([1]; aqueous phosphate buffer, pH 5, half-time (t1/2), pH 5.00, 37 °C): 60.3 h; half-life at 150 μg/mL ([1]; aqueous phosphate buffer, pH 5, half-time (t1/2), pH 5.00, 60 °C): 36.3 h; half-life at 150 μg/mL ([1]; aqueous phosphate buffer, pH 5, half-time (t1/2), pH 5.00, 80 °C): 22.9 h; half-life at 150 μg/mL ([1]; aqueous phosphate buffer, pH 5, half-time (t1/2), pH 5.00, 100 °C): 9.67 h; △H^‡ (enthalpy of activation) ([1]; pH 1.85): 2.806 kcal/mol; △S^‡ (entropy of activation) ([1]; pH 1.85): −647.95 J/K/mol; Rate constant (k) ([1]; pH 1.85, 25 °C): 0.0160 h⁻¹; Rate constant (k) ([1]; pH 1.85, 37 °C): 0.0206 h⁻¹; Rate constant (k) ([1]; pH 1.85, 60 °C): 0.0234 h⁻¹; Rate constant (k) ([1]; pH 1.85, 80 °C): 0.0282 h⁻¹; Rate constant (k) ([1]; pH 1.85, 100 °C): 0.0655 h⁻¹; Ea (activation energy) ([1]; pH 1.85, Arrhenius plot 25–100 °C): 3.468 kcal/mol; △H^‡ (enthalpy of activation) ([1]; pH 3.13): 2.885 kcal/mol; △S^‡ (entropy of activation) ([1]; pH 3.13): −646.94 J/K/mol; Rate constant (k) ([1]; pH 3.13, 25 °C): 0.0159 h⁻¹; Rate constant (k) ([1]; pH 3.13, 37 °C): 0.0194 h⁻¹; Rate constant (k) ([1]; pH 3.13, 60 °C): 0.0206 h⁻¹; Rate constant (k) ([1]; pH 3.13, 80 °C): 0.0297 h⁻¹; Rate constant (k) ([1]; pH 3.13, 100 °C): 0.0627 h⁻¹; Ea (activation energy) ([1]; pH 3.13, Arrhenius plot 25–100 °C): 3.549 kcal/mol; △H^‡ (enthalpy of activation) ([1]; pH 5.00): 6.03 kcal/mol; △S^‡ (entropy of activation) ([1]; pH 5.00): −607.24 J/K/mol; Rate constant (k) ([1]; pH 5.00, 25 °C): 0.0060 h⁻¹; Rate constant (k) ([1]; pH 5.00, 37 °C): 0.0115 h⁻¹; Rate constant (k) ([1]; pH 5.00, 60 °C): 0.0191 h⁻¹; Rate constant (k) ([1]; pH 5.00, 80 °C): 0.0302 h⁻¹; Rate constant (k) ([1]; pH 5.00, 100 °C): 0.0717 h⁻¹; Ea (activation energy) ([1]; pH 5.00, Arrhenius plot 25–100 °C): 6.692 kcal/mol; △H^‡ (enthalpy of activation) ([1]; pH 7.10): 6.217 kcal/mol; △S^‡ (entropy of activation) ([1]; pH 7.10): −604.87 J/K/mol; Rate constant (k) ([1]; pH 7.10, 25 °C): 0.0043 h⁻¹; Rate constant (k) ([1]; pH 7.10, 37 °C): 0.0153 h⁻¹; Rate constant (k) ([1]; pH 7.10, 60 °C): 0.0195 h⁻¹; Rate constant (k) ([1]; pH 7.10, 80 °C): 0.0280 h⁻¹; Rate constant (k) ([1]; pH 7.10, 100 °C): 0.0695 h⁻¹; Ea (activation energy) ([1]; pH 7.10, Arrhenius plot 25–100 °C): 6.879 kcal/mol; △H^‡ (enthalpy of activation) ([1]; pH 9.08): 7.012 kcal/mol; △S^‡ (entropy of activation) ([1]; pH 9.08): −594.83 J/K/mol; Rate constant (k) ([1]; pH 9.08, 25 °C): 0.0033 h⁻¹; Rate constant (k) ([1]; pH 9.08, 37 °C): 0.0122 h⁻¹; Rate constant (k) ([1]; pH 9.08, 60 °C): 0.0194 h⁻¹; Rate constant (k) ([1]; pH 9.08, 80 °C): 0.0264 h⁻¹; Rate constant (k) ([1]; pH 9.08, 100 °C): 0.0690 h⁻¹; Ea (activation energy) ([1]; pH 9.08, Arrhenius plot 25–100 °C): 7.674 kcal/mol; △H^‡ (enthalpy of activation) ([1]; pH 10.97): 10.38 kcal/mol; △S^‡ (entropy of activation) ([1]; pH 10.97): −552.37 J/K/mol; Rate constant (k) ([1]; pH 10.97, 25 °C): 0.0016 h⁻¹; shelf-life (t0.9) ([1]; pH 10.97, 25 °C): 65.88; Rate constant (k) ([1]; pH 10.97, 37 °C): 0.0036 h⁻¹; shelf-life (t0.9) ([1]; pH 10.97, 37 °C): 29.28; Rate constant (k) ([1]; pH 10.97, 60 °C): 0.0140 h⁻¹; shelf-life (t0.9) ([1]; pH 10.97, 60 °C): 7.53; Rate constant (k) ([1]; pH 10.97, 80 °C): 0.0267 h⁻¹; shelf-life (t0.9) ([1]; pH 10.97, 80 °C): 3.95; Rate constant (k) ([1]; pH 10.97, 100 °C): 0.0724 h⁻¹; shelf-life (t0.9) ([1]; pH 10.97, 100 °C): 1.46; Ea (activation energy) ([1]; pH 10.97, Arrhenius plot 25–100 °C): 11.04 kcal/mol; half-life at 150 μg/mL ([1]; phosphate buffer, pH 7.1, half-time (t1/2), pH 7.10, 25 °C): 161 h; half-life at 150 μg/mL ([1]; phosphate buffer, pH 7.1, half-time (t1/2), pH 7.10, 37 °C): 45.3 h; half-life at 150 μg/mL ([1]; phosphate buffer, pH 7.1, half-time (t1/2), pH 7.10, 60 °C): 35.5 h; half-life at 150 μg/mL ([1]; phosphate buffer, pH 7.1, half-time (t1/2), pH 7.10, 80 °C): 24.8 h; half-life at 150 μg/mL ([1]; phosphate buffer, pH 7.1, half-time (t1/2), pH 7.10, 100 °C): 9.97 h; half-life at 150 μg/mL ([1]; phosphate buffer, pH 9.08, half-time (t1/2), pH 9.08, 25 °C): 210 h; half-life at 150 μg/mL ([1]; phosphate buffer, pH 9.08, half-time (t1/2), pH 9.08, 37 °C): 56.8 h; half-life at 150 μg/mL ([1]; phosphate buffer, pH 9.08, half-time (t1/2), pH 9.08, 60 °C): 35.7 h; half-life at 150 μg/mL ([1]; phosphate buffer, pH 9.08, half-time (t1/2), pH 9.08, 80 °C): 26.2 h; half-life at 150 μg/mL ([1]; phosphate buffer, pH 9.08, half-time (t1/2), pH 9.08, 100 °C): 10 h; half-life at 150 μg/mL ([1]; phosphate buffer, pH 10.97, half-time (t1/2), pH 10.97, 25 °C): 433 h; half-life at 150 μg/mL ([1]; phosphate buffer, pH 10.97, half-time (t1/2), pH 10.97, 37 °C): 192 h; half-life at 150 μg/mL ([1]; phosphate buffer, pH 10.97, half-time (t1/2), pH 10.97, 60 °C): 49.5 h; half-life at 150 μg/mL ([1]; phosphate buffer, pH 10.97, half-time (t1/2), pH 10.97, 80 °C): 26 h; half-life at 150 μg/mL ([1]; phosphate buffer, pH 10.97, half-time (t1/2), pH 10.97, 100 °C): 9.57 h; reaction order of degradation ([1]; plot of ln(Ct/C0) against time, all degradation conditions): first-order; content of epalrestat relative to that protected from light (Influence of irradiation): a third; stability under oxidation conditions (Influence of oxidation): extremely unstable; behaviour of epalrestat powder on exposure to light [2]: gradually fades in color and decomposes on exposure to light
